Results reported in ChEMBL document CHEMBL4330172, “Astratides: Insulin-Modulating, Insecticidal, and Antifungal Cysteine-Rich Peptides from Astragalus membranaceus” (J Nat Prod, 2019).
Calls of active or inactive are those of the source. The calls are words filed in the database; no cut-off is given here. Where a SMILES comes first, the peptide text is derived from it.

Experiments:
[1] = (§1) Cytotoxicity against Spodoptera frugiperda Sf9 cells assessed as mortality after 24 hrs by MTT assay; type: functional; conditions: Sf9, 24 h, read-out: LD50 (the source's name)
How it was run: (§2)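 Sf9 cells seeded at 1 × 10^5 cells/mL for 24 h, then exposed 24 h to peptide at 0.01–200 μM (10 levels). 0.1% DMSO served as negative control, 10% Triton X-100 as positive control. Viability by MTT (0.5 mg/mL, 4 h at 26 °C), DMSO solubilisation, absorbance 550 nm. LD50 taken from the dose–mortality curve.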

[2] = tested on: Sf9; test: as §1; type: functional; how it was run: as §2
[3] = tested on: CHO-K1; test: Cytotoxicity against CHOK1 cells up to 200 uM after 24 hrs by MTT assay; type: cell-based, Cricetulus griseus; conditions: chinese hamster, cho-k1, 24 h
How it was run: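 CHO-K1 cells grown at 37 °C, 5% CO2 in DMEM with 10% FBS, exposed 24 h to peptide at 0.01–200 μM. Negative control 0.1% DMSO, positive control 10% Triton X-100. Viability read by MTT (0.5 mg/mL, 4 h), then DMSO solubilisation 1 h, absorbance at 550 nm.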

[4] = tested on: Sf9; test: Cytotoxicity against Spodoptera frugiperda Sf9 cells assessed as induction of membrane integrity loss at 5 uM after 15 hrs by PKH26-labeling based phase contrast microscopic analysis; type: functional, cell-based
How it was run: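 Sf9 cells grown at 26 °C in Sf-900 III SFM with 2% FBS. Incubated with 5 μM peptide at 26 °C for 15 h. Live-cell bright-field imaging at 0, 1, 4, 8 and 15 h to follow cell shape and membrane integrity.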

[5] = tested on: Beta-TC6; test: Decrease in insulin secretion in mouse BetaTC6 cells up to 1 uM after 24 hrs by ELISA; type: functional, cell-based
How it was run: (§3)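 Beta-TC-6 cells grown in high-glucose DMEM with 15% FBS at 37 °C, 5% CO2. Seeded 24 h, then treated 24 h with peptide (0.01, 0.1, 1, 10, 100 μM). Positive control 10 μM GW9508, negative control 0.1% DMSO. Secreted insulin measured by mouse insulin ELISA, reported in μIU/mL.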

[6] = tested on: Beta-TC6; test: Decrease in insulin secretion in mouse BetaTC6 cells at 1 to 100 uM after 24 hrs by ELISA; type: functional, cell-based; how it was run: as §3
[7] = tested on: Beta-TC6; test: Decrease in insulin secretion in mouse BetaTC6 cells assessed as insulin level at 1 to 100 uM after 24 hrs by ELISA (reference value: 1225.2 uIU/ml); type: functional
How it was run: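 Beta-TC-6 cells grown in high-glucose DMEM with 15% FBS. Seeded at 5000 cells/mL for 24 h, then treated 24 h with peptide at 0.01, 0.1, 1, 10 or 100 μM. Controls were 10 μM GW9508 (positive) and 0.1% DMSO (negative). Secreted insulin measured by mouse insulin ELISA.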

[8] = Stability in water at 200 uM at 100 degC for 2 hrs by RP-HPLC analysis; type: physicochemical; conditions: read-out: Stability
How it was run: (§4)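 Peptide at 200 μM held in a 100 °C water bath or in HCl (pH 2) for 2 h. Sampled at 0, 30, 60, 90 and 120 min, quenched on ice (heat) or with NaOH (acid). Remaining peptide measured by RP-HPLC, in triplicate.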

[9] = Stability in pH 2 HCl at 200 uM for 2 hrs by RP-HPLC analysis; type: physicochemical; conditions: read-out: Stability; how it was run: as §4
[10] = tested on: pepsin; test: Stability in pH 2 HCl assessed as pepsin (unknown origin)-mediated compound hydrolysis by measuring parent compound remaining at 200 uM up to 6 hrs by RP-HPLC analysis; type: ADME; conditions: human, pepsin in pH 2 HCl, read-out: Stability
How it was run: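 Peptide at 200 μM incubated at 37 °C for 6 h with 4 mg/mL pepsin in HCl (pH 2), or with 20 U/mL aminopeptidase I in 20 mM tricine/0.05% BSA (pH 8.0). Sampled at 0, 2, 4 and 6 h, quenched with NaOH or HCl. Remaining peptide measured by RP-HPLC, in triplicate.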

[11] = Stability in human serum after 36 hrs by RP-HPLC analysis; type: ADME, cell-free; conditions: read-out: Stability
How it was run: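 Peptide (0.2 mg) incubated with 25% human male AB serum in phenol red-free DMEM at 37 °C. Aliquots taken at 0, 12, 24 and 48 h, quenched with 95% EtOH, held 15 min at 4 °C and centrifuged. Intact peptide quantified by RP-HPLC, in triplicate.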

[12] = target: aminopeptidase (Homo sapiens, UniProt O43895+P15144+P28838+P50579+P53582+P55786+Q07075+Q6P179+Q6Q4G3+Q6UB28+Q8N6M6+Q8NDH3+Q9H4A4+Q9HAU8+Q9NQH7+Q9NQW7+Q9NZ08+Q9UIQ6+Q9ULA0); test: Stability in pH 8.0 20 mM tricine with 0.05% BSA assessed as aminopeptidase (unknown origin)-mediated compound hydrolysis by measuring parent compound remaining at 200 uM up to 6 hrs by RP-HPLC analysis; conditions: aminopeptidase in pH 8.0 20 mM tricine with 0.05% BSA
[13] = tested on: Sf9; test: Cytotoxicity against Spodoptera frugiperda Sf9 cells assessed as induction of membrane integrity loss at 10 uM after 24 hrs using Alex488-labeled test compound by PKH26/Hoechst staining based confocal microscopic analysis

In the case of CC[C@H](C)[C@H](NC(=O)[C@H](CS)NC(=O)[C@H](Cc1ccccc1)NC(=O)CNC(=O)[C@@H](NC(=O)[C@@H](NC(=O)[C@H](CC(C)C)NC(=O)CNC(=O)[C@@H](NC(=O)[C@@H]1CCCN1C(=O)[C@@H](NC(=O)[C@H](CS)NC(=O)[C@H](CCCNC(=N)N)NC(=O)[C@H](CS)NC(=O)[C@H](CC(=O)O)NC(=O)[C@H](CCCNC(=N)N)NC(=O)[C@H](CO)NC(=O)CNC(=O)[C@H](CS)NC(=O)[C@@H]1CCCN1C(=O)[C@@H]1CCCN1C(=O)[C@@H](NC(=O)[C@H](CCC(=O)O)NC(=O)[C@H](Cc1ccccc1)NC(=O)[C@@H]1CCCN1C(=O)[C@H](CO)NC(=O)[C@H](CS)NC(=O)[C@H](C)NC(=O)CNC(=O)[C@H](CO)NC(=O)[C@H](CS)NC(=O)[C@H](CC(=O)O)NC(=O)[C@@H](N)C(C)C)C(C)C)[C@@H](C)CC)[C@@H](C)CC)C(C)C)C(C)C)C(=O)N[C@@H](Cc1ccc(O)cc1)C(=O)N1CCC[C@H]1C(=O)N[C@H](C(=O)NCC(=O)O)[C@@H](C)O (H-VDCSGACSPFEVPPCGSRDCRCIPIGLVVGFCIYPTG-OH), the LC50 [1] is reported as 5.9 µM, the Activity [2] is reported as “Dose-dependent effect” and the Activity [3] is reported as “Non-Toxic”. The Activity [4] was “Active”, the Activity [5] was “inactive” and the Activity [6] was “Dose-dependent effect”. For the same molecule, the Activity [7] was 811.14 uIU/ml, the remaining at 2 h, 200 µM [8] was 82% and the remaining at 2 h, 200 µM [9] was 92%. For the same molecule, the remaining at 6 h, 200 µM [10] was > 88%, the remaining at 36 h [11] was > 90% and the remaining at 6 h, 200 µM [12] was > 88%. For the same molecule, the Activity [13] was “Active”.
